Reference: paper PMC6279569 (Clinical cancer research : an official journal of the …, 2018)

Legend:
human TRβ = target: T1, human TRβ (Homo sapiens, UniProt P10828); assay: Human thyroid hormone receptor beta; assay type: cell-based; conditions: various concentrations, 24 h
T1 sequence (P10828 1-461): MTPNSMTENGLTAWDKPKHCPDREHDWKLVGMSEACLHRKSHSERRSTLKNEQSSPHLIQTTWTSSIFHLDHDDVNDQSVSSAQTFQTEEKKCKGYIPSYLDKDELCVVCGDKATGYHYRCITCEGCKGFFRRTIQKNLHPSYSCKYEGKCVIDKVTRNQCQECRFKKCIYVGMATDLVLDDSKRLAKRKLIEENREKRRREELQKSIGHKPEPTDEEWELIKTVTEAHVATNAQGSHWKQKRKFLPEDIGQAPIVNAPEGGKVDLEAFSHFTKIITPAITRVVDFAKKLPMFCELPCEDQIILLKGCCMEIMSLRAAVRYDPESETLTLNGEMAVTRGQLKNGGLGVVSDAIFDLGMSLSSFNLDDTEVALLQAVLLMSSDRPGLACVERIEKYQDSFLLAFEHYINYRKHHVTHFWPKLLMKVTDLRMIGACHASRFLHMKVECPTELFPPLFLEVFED
In short: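 Commercial reporter cells constitutively expressing human TRβ, with luciferase driven by a TRβ-responsive promoter. Treated for 24 h with various concentrations of T3 (reference agonist) or test compound. TRβ activity read as luciferase relative luminescence units on a plate reader.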

SK-N-DZ and H524 cells = assay: Cell cycle analysis by PI flow cytometry, cancer cells; assay type: cell-based, human
[1] = test system: γH2A.X, caspase-3 and caspase-9 in cancer cells; assay: Western blot, cancer cells; assay type: cell-based, human
In short: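 Conditions: SK-N-DZ cells with 3 µM AOH39 for 0, 6 or 24 h; cancer cells with 500 nM AOH1160 for the indicated times. Cells were lysed in Laemmli buffer, sonicated, run on 4–12% SDS-PAGE and blotted to nitrocellulose. After 5% milk block, blots were probed for γH2A.X, total H2A.X, cleaved and full-length caspase-3, and cleaved caspase-9. Detection used peroxidase secondaries and ECL.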

[2] = test system: HR-mediated DSB repair in DR-GFP cells; assay: Double stranded DNA break repair assay, DR-GFP; assay type: cell-based
In short: (§1)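 U2OS-derived reporter lines carry stable GFP reporters: DR-GFP for HR and EJ5-GFP for end joining. Cells were grown in DMEM/10% FBS, seeded at 2.5×10⁴ cells/cm² and attached overnight. They were lipofected with an I-SceI expression plasmid; after 3 h, medium was replaced with fresh medium containing test compound at various concentrations (DMSO control). GFP-positive fraction was measured by flow cytometry 3 d post-transfection, relative to control.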

[3] = test system: EJ-mediated DSB repair in EJ5-GFP cells; assay: Double stranded DNA break repair assay, EJ5-GFP; assay type: cell-based; conditions: 4 µM AOH39
In short: as §1

[4] = test system: non-malignant cells (PBMC, 7SM0032, MCF10A, mammary epithelial cells, small airway epithelial cells); assay: Cell growth, CellTitor-Glo assay, non-malignant cells; assay type: cell-based; conditions: human PBMCs, 7SM0032 cells
glioblastoma stem cells = assay: Cell growth of glioblastoma stem cells; assay type: cell-based, human; conditions: 1 µM, 72 hours; PBT003, PBT707, PBT017
In short: (§2)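 Cells derived from WHO grade IV glioblastoma or primary brain tissue, grown as neurospheres in DMEM/F12 with 20 ng/ml EGF, 20 ng/ml FGF, 5 µg/ml heparin, B27 and 2 mM L-glutamine. Seeded at 5 × 10³/ml or 3 × 10⁴/ml. Given DMSO or 1 µM compound for 72 h. Growth read by CellTiter-Glo luminescence relative to DMSO control, ± S.D.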

normal neural stem cells = assay: Cell growth of normal neural stem cells; assay type: cell-based; conditions: 1 µM, 72 hours; NSC005-007
In short: as §2

Recombinant human PCNA = Recombinant human PCNA (Homo sapiens, UniProt P12004); assay: Saturation Transfer Difference; assay type: binding; conditions: T3 50 µM, AOH1160 expected 16 µM, 1 µM PCNA
Recombinant human PCNA, sequence (P12004 whole entry): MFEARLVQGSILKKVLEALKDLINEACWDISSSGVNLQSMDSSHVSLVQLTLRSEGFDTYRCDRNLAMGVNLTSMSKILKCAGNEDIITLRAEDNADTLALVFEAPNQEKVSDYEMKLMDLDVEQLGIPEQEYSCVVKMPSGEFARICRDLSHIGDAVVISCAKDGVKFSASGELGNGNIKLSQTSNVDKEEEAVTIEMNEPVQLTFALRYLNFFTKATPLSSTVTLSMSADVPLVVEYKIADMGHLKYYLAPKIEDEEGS
In short: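 Recombinant human PCNA (1 µM) in 15 mM D₂O phosphate buffer, pH 7.2, with 10 µM deuterated DTT and 2% D₆-DMSO. T3 (50 µM) was run with and without test compound; 4 µM DSS served as internal reference for ligand concentration. Spectra were taken at 25 °C, 700 MHz, cryoprobe. Saturation was at 0.9 ppm and reference at −30 ppm, acquired interleaved. STD = (I_Ref − I_STD)/I_Ref.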

[5] = test system: SK-N-BE(2)c, H82 and H526 cells; assay: DNA combing analysis of replication fork extension; assay type: cell-based, human; conditions: 0.2 µM, 20 minutes, vs untreated control
In short: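 Synchronized S-phase cells (DMEM, 10% FBS) pulsed with CldU for 10 min, washed, then IdU for 20 min with or without 0.2 µM compound. Cells lysed on slides and DNA fibres spread. Fibres immunostained for CldU (green) and IdU (red). Segment lengths from more than 30 fibres averaged ± SD. IdU lengths compared with the untreated control by Student's t-test.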

7SM0032 and SAEC cells = assay: Cell cycle analysis by PI flow cytometry, non-malignant cells; assay type: cell-based, human; conditions: 500 nM AOH1160
In short: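 7SM0032 cells (hEPM-1 medium) and SAEC (SAGM medium), 37°C, 5% CO2. Seeded at 1×10⁵/ml and attached overnight. Exposed to 500 nM test compound for the indicated time (methods: 6 or 24 h). Fixed in 60% ethanol, stained with propidium iodide, and analysed by flow cytometry. Cell-cycle populations, including sub-G1, were modelled from PI intensity.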

γH2A.X in 7SM0032 cells = assay: Western blot, non-malignant cells; assay type: cell-based, human; conditions: 500 nM AOH1160
In short: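 7SM0032 cells treated with 500 nM compound for the indicated times, then lysed directly in Laemmli buffer on the plate. Immunoblot membranes blocked in 5% nonfat milk and probed with anti-γH2A.X. Detection with peroxidase-conjugated secondary antibody and ECL.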

SK-N-DZ cells = assay: TUNEL assay, cancer cells; assay type: cell-based, human; conditions: 500 nM AOH1160, 24 h
In short: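 Cells were seeded at 1×10⁵/ml on chamber slides. Once attached, they were treated 24 h with 500 nM test compound, then fixed. Apoptosis was detected by TUNEL with a TMR red in situ cell death kit; red TMR fluorescence marks free DNA ends.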

7SM0032 cells = assay: TUNEL assay, non-malignant cells; assay type: cell-based; conditions: 500 nM AOH1160, 24 h
In short: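 7SM0032 cells (hEPM-1 medium, 37°C, 5% CO2) seeded at 1×10⁵/ml on chamber slides. Once attached, treated with 500 nM compound for 24 h. Fixed and labelled by TUNEL using a TMR-red in situ cell death kit. Red fluorescence at free DNA ends scored as apoptotic cells.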

SK-N-DZ NB cells = assay: Clonogenic assay with cisplatin, SK-N-DZ; assay type: cell-based, human; conditions: 500 nM AOH1160, 18 h
In short: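 300 SK-N-DZ cells per 60-mm dish, attached overnight, then treated 18 h with or without various cisplatin concentrations, with or without 500 nM test compound. After two washes, cells were grown 3 weeks in fresh medium changed every 3 d. Colonies were stained with 0.5% crystal violet and counted. Combination index used the Bliss independence model: CI = (E_A+E_B−E_A*E_B)/E_AB.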

carboxyl esterase, ES-1 = target: T2, carboxyl esterase, ES-1 (Mus musculus, UniProt P23953); assay: Stability in plasma, rodent; assay type: in vitro ADME
T2 sequence (P23953 19-554): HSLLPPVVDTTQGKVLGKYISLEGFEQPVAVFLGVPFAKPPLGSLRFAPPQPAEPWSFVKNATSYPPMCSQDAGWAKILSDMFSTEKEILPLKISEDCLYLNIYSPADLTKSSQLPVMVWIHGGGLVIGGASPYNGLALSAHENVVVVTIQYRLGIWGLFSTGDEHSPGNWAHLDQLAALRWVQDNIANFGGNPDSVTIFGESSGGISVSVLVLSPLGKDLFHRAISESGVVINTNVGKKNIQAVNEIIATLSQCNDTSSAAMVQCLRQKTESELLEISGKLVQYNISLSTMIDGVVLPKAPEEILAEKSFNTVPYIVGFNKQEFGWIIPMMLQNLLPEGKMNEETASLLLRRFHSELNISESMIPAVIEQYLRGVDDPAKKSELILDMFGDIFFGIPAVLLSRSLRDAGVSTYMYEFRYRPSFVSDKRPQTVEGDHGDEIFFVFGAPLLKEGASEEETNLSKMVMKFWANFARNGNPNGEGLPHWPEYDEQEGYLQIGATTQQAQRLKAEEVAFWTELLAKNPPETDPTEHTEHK
In short: (§3)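 Test compound was incubated in plasma at 37 °C, with aliquots removed at various times. Remaining parent was quantified by LC-MS/MS (UPLC gradient, positive-ion electrospray) and expressed as percent of input concentration.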

[6] = Stability in plasma, canine; assay type: in vitro ADME; conditions: 37°C
In short: as §3

[7] = Stability in plasma, monkey; assay type: in vitro ADME; conditions: 37°C
In short: as §3

[8] = Stability in plasma, human; assay type: in vitro ADME; conditions: 37°C
In short: as §3

[9] = Stability in plasma, Es1e/SCID mice; assay type: in vitro ADME; conditions: Es1^e/SCID mouse plasma, 37°C
In short: as §3

Pharmacokinetic = assay type: in vivo, ES1^e/SCID mice
In short: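 Test compound was dissolved at 60 °C under nitrogen in vehicle (Kolliphor HS 15, Poloxamer 407, BHA, BHT, propyl gallate). It was diluted to 4 mg/mL in 1:1 water:vehicle just before dosing and given orally at 40 mg/kg to male and female ES1^e/SCID mice. Plasma was taken by cardiac puncture at 0–24 h (3 male + 3 female per time point). Levels were measured by LC-MS/MS (positive ESI, MRM); PK parameters were derived by non-compartmental analysis.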

[10] = mouse, in vivo
[11] = test system: xenograft tumors of SK-N-BE(2)c, SK-N-AS, MDA-MB-468 and H82; assay: In vivo xenograft tumor model; conditions: 40 mg/kg once daily by oral gavage

## O=C(CNC(=O)c1cccc2ccccc12)Nc1ccccc1Cc1ccccc1 [AOH39]
Human TRβ
  thyroid hormone activity in TR reporter assay: neither AOH1160 nor AOH39 showed any thyroid hormone activity
SK-N-DZ and H524 cells; SK-N-DZ, 3 µM AOH39, 6 or 24 h
  cell cycle effect: caused cell cycle arrest of cancer cells at the S and, to a larger degree, G2/M phases
SK-N-DZ and H524 cells; SK-N-DZ, 3 µM AOH39, 24 h
  apoptosis (sub-G1 population): cancer cells start to die through apoptosis
[1]; SK-N-DZ, 3 µM AOH39
  intracellular γH2A.X levels: enhanced intracellular γH2A.X levels
[2]; 4 µM AOH39
  HR-mediated DNA repair: inhibited HR-mediated DNA repair
[3]
  EJ-mediated DNA repair: without exerting any statistically significant effect on EJ

## O=C(CNC(=O)c1cccc2ccccc12)Nc1ccccc1Oc1ccccc1 [AOH1160]
[4]
  concentration up to which not significantly toxic: at least 5 µM
Glioblastoma stem cells
  growth of glioblastoma stem cells: inhibited the growth of glioblastoma stem cells
Normal neural stem cells
  growth of normal neural stem cells: without significantly affecting the growth of normal neural stem cells
Human TRβ
  thyroid hormone activity in TR reporter assay: neither AOH1160 nor AOH39 showed any thyroid hormone activity
Recombinant human PCNA
  effect on STD values of T3: caused reduction of STD values of T3
[5]
  length of IdU-incorporated DNA strands (replication fork extension): significantly shorter IdU-incorporated DNA strands
SK-N-DZ and H524 cells; 500 nM AOH1160
  apoptosis (sub-G1 population): promotes apoptosis
SK-N-DZ and H524 cells; neuroblastoma and small cell lung cancer cells, 500 nM AOH1160
  cell cycle effect: causes cell cycle arrest
7SM0032 and SAEC cells
  cell cycle profiles of non-malignant cells: doesn’t significantly change the cell cycle profiles
[1]; cancer cells, 500 nM AOH1160
  caspase activation: activation of caspase-3 and caspase-9
  γH2A.X levels: increases γH2A.X levels
γH2A.X in 7SM0032 cells
  intracellular γH2A.X level in non-malignant cells: Nor does it increase intracellular γH2A.X level
[2]; various concentrations of AOH1160
  HR-mediated DNA repair: blocks DNA repair in DR-GFP
SK-N-DZ cells
  apoptosis by TUNEL: increase in apoptosis
7SM0032 cells
  apoptosis by TUNEL in non-malignant cells: Nor does it increase intracellular γH2A.X level (Fig 4b) or induce apoptosis
SK-N-DZ NB cells
  sensitivity to cisplatin, colony formation: more sensitive to cisplatin treatment in the presence of AOH1160
Carboxyl esterase, ES-1; amide hydrolysis
  sensitivity to cleavage by ES-1: sensitive to cleavage by the carboxyl esterase, ES-1
Carboxyl esterase, ES-1; rodent plasma, 37°C
  stability in plasma: not stable
[6]
  stability in plasma: stable
[7]
  stability in plasma: stable
[8]
  stability in plasma: stable
[9]
  stability in plasma: stable
Pharmacokinetic; PO, 40 mg/kg
  half-life in vivo: about 3.5 h
  oral availability: available to the animal through the oral dosing route
  peak concentration (CMAX): well above the calculated IC50 of most cancer cell lines
Pharmacokinetic; mouse, in vivo
  metabolites in animal plasma: Metabolites derived from AOH1160 hydroxylation were observed
[10]
  toxicity in repeated dose study: No significant toxicity was observed
15 mM D2O phosphate buffer, 2% D6-DMSO, determined by 1D NMR spectra
  maximum concentration achievable under STD NMR condition: approximately 14.5 µM
Not told
  permeability: high permeability
[11]; vs vehicle
  tumor burden: significantly reduced tumor burden
[11]; data not shown
  death or weight loss: did not cause any death or significant weight loss
